From ChEMBL document CHEMBL3272316, “Oxime ether derivatives, a new class of nonsteroidal antiinflammatory compounds” (J Med Chem, 1977)

Assays:
Rattus norvegicus [1] = assay: Antiinflammatory activity in po dosed rat assessed as inhibition of carrageenan-induced paw edema compound administered 1 hr prior challenge measured 3 hrs post challenge; format: functional
Procedure, shortened: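 Rats of 180-220 g received oral doses in a series, in 1% tragacanth vehicle, 1 h before intraplantar injection of 0.05 mL of 1% carrageenan. Paw edema was measured at 3 h. ED50 (mg/kg) was derived graphically from the dose-inhibition curve, with 95% confidence limits by Finney's method for some compounds. Amines were tested as hydrochlorides.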

Rattus norvegicus [2] = assay: Antiinflammatory activity in rat assessed as inhibition of carrageenan-induced paw edema at 50 mg/kg, po administered 1 hr prior challenge measured 3 hrs post challenge; format: functional
Procedure, shortened: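 Rats of 180-220 g, four per group, were given 50 mg/kg orally in 1% tragacanth vehicle 1 h before intraplantar injection of 0.05 mL of 1% carrageenan. Hind-paw edema was measured 3 h after injection and reported as percent inhibition (Winter method).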

Mus musculus [3] = assay: Neurotoxicity in ip dosed mouse; format: toxicity, organism-based; conditions: in vivo
Procedure, shortened: (§1)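 Mice were assessed by a modified Irwin observational method.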

Canis familiaris [4] = species on record: Canis familiaris; assay: Toxicity in dog assessed as effect on emptying rate of stomach; format: organism-based, Canis lupus familiaris; conditions: in vivo
[5] = Toxicity in po dosed mouse; format: organism-based; conditions: in vivo
Procedure, shortened: (§2)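 Mice; LD50 derived by Horn's method. Amine compounds were tested as hydrochloride salts, with one exception given as the free base.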

Rattus norvegicus [6] = species on record: Rattus norvegicus; assay: Toxicity in rat assessed as effect on emptying rate of stomach; format: organism-based; conditions: in vivo
[7] = Toxicity in ip dosed mouse; format: organism-based; conditions: in vivo; procedure, shortened: as §2
Rattus norvegicus [8] = species on record: Rattus norvegicus; assay: Toxicity in rat assessed as effects on gastrointestinal mucosa; format: organism-based, Intestinal mucosa; conditions: in vivo
Canis familiaris [9] = species on record: Canis familiaris; assay: Toxicity in dog assessed as effects on gastrointestinal mucosa; format: organism-based, Canis lupus familiaris, Intestinal mucosa; conditions: in vivo
Mus musculus [10] = assay: Neurotoxicity in po dosed mouse; format: toxicity, organism-based; conditions: in vivo; procedure, shortened: as §1

Compound	ED50 (Rattus norvegicus [1])	inhibition in vivo at 50 mg/kg (Rattus norvegicus [2])	further results
C/C(=N\OCC(=O)OCCN(C)C)c1ccc(Br)cc1	47 mg/kg		
O=C(O)CO/N=C/c1ccc(Br)cc1	46 mg/kg		
COC(=O)CO/N=C(\C)c1ccc(Br)cc1	14 mg/kg		
C/C(=N\OCC(N)=O)c1ccc(Br)cc1	62 mg/kg		
C/C(=N\OCC(N)=O)c1ccc(F)cc1		20%	
C/C(=N\OCC(=O)O)c1ccc(O)cc1		< 20%	
CC(=O)Nc1ccc(/C(C)=N/OCC(=O)O)cc1		< 20%	
OCCO/N=C/c1ccc(Cl)cc1	90 mg/kg		
C/C(=N\OCC(=O)O)c1ccc(Cl)s1	34 mg/kg		
CC(C)=NOCC(=O)O		20%	
C/C(=N\OCC(=O)O)c1ccccc1Cl		< 20%	
CCCCC1C(=O)N(c2ccccc2)N(c2ccccc2)C1=O [PHENYLBUTAZONE]	34 mg/kg		
O=C(O)CO/N=C1\CCc2cc(Cl)ccc21		< 20%	
C/C(=N\OC(C)C(=O)O)c1ccc(Cl)cc1 (configuration not stated)	55 mg/kg		
C/C(=N\OCC(=O)O)c1c[nH]c2ccccc12		< 20%	
C/C(=N\OCCO)c1ccc(Cl)s1	60 mg/kg		
C/C(=N\OCC(N)=O)c1ccc(Cl)cc1	24 mg/kg		
C/C(=N\OCCC(=O)O)c1ccc(Cl)cc1	80 mg/kg		
C/C(=N\OCC(=O)O)c1cccc2ccccc12		20%	
C/C(=N\OCC(=O)OCC(C)(C)N(C)C)c1ccc(Cl)cc1.Cl	27 mg/kg		
C/C(=N\OCC(=O)O)c1ccccc1O		< 20%	
O=C(O)CO/N=C/c1ccc(Cl)cc1	45 mg/kg		
C/C(=N\OCC(N)=O)c1ccccc1		< 20%	

Compound	ED50 (Rattus norvegicus [1])	inhibition in vivo at 50 mg/kg (Rattus norvegicus [2])	further results
C/C(=N\NCC(=O)O)c1ccc(Cl)cc1	22 mg/kg		
COC(=O)OCCO/N=C(\C)c1ccc(Cl)cc1	33 mg/kg		
C/C(=N\OCC(=O)O)c1ccc([N+](=O)[O-])cc1		< 20%	
C/C(=N\OCC(=O)O)c1ccc(Cl)c(C)c1		20%	
C/C(=N\OCC(=O)O)c1ccc(Br)cc1	27 mg/kg		
C/C(=N\OCC(=O)O)c1ccc(C(C)(C)C)cc1		< 20%	
C/C(=N\OCCOC(=O)C(C)(C)C)c1ccc(Cl)cc1	38 mg/kg		
OCCO/N=C\c1ccc(Cl)cc1		< 20%	
C/C(=N/OCC(=O)O)c1ccc(Cl)s1		< 20%	
CNCCOC(=O)CO/N=C(\C)c1ccc(Cl)cc1.Cl	26 mg/kg		
C/C(=N\OCC(=O)O)c1ccc(Cl)cc1Cl	120 mg/kg		
CCOC(=O)CO/N=C(\C)c1ccc(Cl)cc1	32 mg/kg		
C/C(=N\OCC(=O)O)c1ccc(S(C)(=O)=O)cc1		20%	
C/C(=N\OCC(=O)OCCN(C)C)c1ccc(Cl)c(Cl)c1	80 mg/kg		
C/C(=N\OCC(=O)OCCN1CCOCC1)c1ccc(Cl)cc1.Cl	44 mg/kg		
CN(C)c1ccc(/C=N/OCC(=O)O)cc1		< 20%	
C/C(=N\OCC(=O)OC(C)C)c1ccc(Cl)cc1	50 mg/kg		
C/C(=N\OCCCCCC(=O)O)c1ccc(Cl)cc1	92 mg/kg		
C/C(=N\OCC(=O)O)c1ccc(C2CC2)cc1		< 20%	
C/C(=N\OCC(=O)O)c1ccc(C)cc1		20%	
O=C(O)CO/N=C/c1ccc([N+](=O)[O-])cc1		< 20%	
C/C(=C\CCC(=O)O)c1ccc(Cl)cc1		< 20%	
C/C(=N\OCC(=O)OCCN(C)C)c1ccc(Cl)cc1 [CLOXIMATE]	34 mg/kg		ED50 (Mus musculus [3]): > 320 mg/kg; Activity (Canis familiaris [4]): Non-toxic; LD50 [5]: > 1000 mg/kg; Activity (Rattus norvegicus [6]): Non-toxic; LD50 [7]: > 320 mg/kg; Activity (Rattus norvegicus [8]): Non-toxic; Activity (Canis familiaris [9]): Non-toxic; ED50 (Mus musculus [10]): > 1000 mg/kg

Compound	ED50 (Rattus norvegicus [1])	inhibition in vivo at 50 mg/kg (Rattus norvegicus [2])	further results
C/C(=N\OCCCC(=O)O)c1ccc(Cl)cc1	58 mg/kg		
CC(C)Cc1ccc(CC(=O)O)cc1 [IBUFENAC]	98 mg/kg		
CCCCC/C(=N\OCC(=O)O)c1ccc(Cl)cc1		< 20%	
C/C(=N\OCC(=O)OCCN1CCN(C)CC1)c1ccc(Cl)cc1.Cl	54 mg/kg		
C/C(=N\OCC(=O)O)c1ccccc1		< 20%	
CSc1ccc(/C(C)=N/OCC(=O)O)cc1		< 20%	
C/C(=N\OCC(=O)O)c1ccc(N(C)C)cc1		< 20%	
C/C(=N\OCC(N)=O)c1ccc(Cl)c(Cl)c1	55 mg/kg		
O=C(O)C#Cc1ccc(Cl)cc1		< 20%	
CC/C(=N\OCC(=O)O)c1ccc(Cl)cc1		< 20%	
O=C(O)CO/N=C/c1ccccc1Cl		< 20%	
COC(=O)CO/N=C(\C)c1ccc(Cl)cc1	24 mg/kg		
C/C(=N\OCC(=O)OCCN(C)C)c1ccc(F)cc1		20%	
C/C(=N\OCC(=O)O)c1ccc(C2CCCCC2)c(Cl)c1		< 20%	
C/C(=N\OCC(=O)O)c1ccc(F)cc1	85 mg/kg		
C/C(=N\OC(C)(C)C(=O)O)c1ccc(Cl)cc1	42 mg/kg		
O=C(O)CN/N=C/c1ccc(Cl)cc1	25 mg/kg		
C/C(=N\OCC(=O)O)c1ccc(CC2CCCCC2)cc1		< 20%	
C/C(=N\OCC(=O)O)c1ccc(C#N)cc1		< 20%	
CCCOC(=O)CO/N=C(\C)c1ccc(Cl)cc1	14 mg/kg		
O=C(O)CO/N=C\c1ccc(Cl)s1		< 20%	
C/C(=N\OCC(=O)O)c1cccc(Cl)c1		20%	
C/C(=N\OCC(=O)O)c1ccc(Cl)cc1	28 mg/kg		

Compound	ED50 (Rattus norvegicus [1])	inhibition in vivo at 50 mg/kg (Rattus norvegicus [2])	further results
C/C(=N\OCCCCO)c1ccc(Cl)cc1		< 20%	
COc1ccc(/C(C)=N/OCC(=O)O)cc1		< 20%	
CC(C)Cc1ccc(C(C)C(=O)O)cc1 (configuration not stated) [IBUPROFEN]	25 mg/kg		
C/C(=N\OCC(=O)O)c1ccc(N)cc1		20%	
O=C(O)CON=C1CCCCC1		< 20%	
C/C(=N\OCC(=O)O)c1ccc(C(F)(F)F)cc1	120 mg/kg		
C/C(=N\OCCO)c1ccc(Cl)cc1	29 mg/kg		
C/C(=N\OCC(C)O)c1ccc(Cl)cc1 (configuration not stated)		< 20%	
C/C(=N\OCC(=O)N(C)C)c1ccc(Cl)cc1	120 mg/kg		
C/C(=N\NCC(=O)O)c1ccc(C2CCCCC2)c(Cl)c1		< 20%	
C/C(=N\OCC(=O)O)c1ccc(Cl)c(Cl)c1	65 mg/kg		
C/C(=N\OCC(=O)O)c1ccccc1C(=O)O		< 20%	
O=C(O)CO/N=C/c1cccc2ccccc12		< 20%	
C/C(=N\OCC(=O)O)c1ccc(F)c(N)c1		20%	
CNC(=O)CO/N=C(\C)c1ccc(Cl)cc1	70 mg/kg		
C/C(=N\OCC(=O)OCCCCCCN(C)C)c1ccc(Cl)cc1	66 mg/kg		
C/C(=N/OCCO)c1ccc(Cl)s1		< 20%	
C/C(=C\CC(=O)O)c1ccc(Cl)cc1	70 mg/kg		
C/C(=N\OCC(=O)OCCNC1CCCCC1)c1ccc(Cl)cc1.Cl	26 mg/kg		
CC(=O)OCCO/N=C(\C)c1ccc(Cl)cc1	43 mg/kg		
